Source: PubChem BioAssay (Broad Institute)
FN deposition inh: fibronectin deposition inhibition; AH1F fibroblasts, Alexa488-fibronectin deposition fluorescence, overnight; inhibition, % at 12.6 µM; 0.086% of 350,000 active; AID 743247;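 active = mean inhibition across replicates of 30% or more, regardless of how many single replicates reach that level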;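 note: positive control wells lacked labelled fibronectin entirely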
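Test system: AH1F fibroblast monolayer depositing Alexa488-labelled fibronectin into matrix. Input: 10000 cells per well. Technique: fluorescence, ex 485 nm, em 525 nm. Buffer or medium: DMEM plus 2% serum, read in PBS. Timing: 1 h cell adhesion before compound, then overnight fibronectin incubation. Compound: single dose, pinned. Read-out basis: inhibition from reduced deposited-fibronectin fluorescence.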
rRNA inh HTS: inhibits bacterial ribosomal RNA function over humanized ribosomes; E. coli WT GFP vs humanized-ribosome RFP mutants, fluorescence, 24 h; hits give low values; DMSO median 0, no signal -100; GFP signal change (wild-type ribosome), % (test concentration not listed); 1.6% of 350,000 active;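 active = significant combined selectivity score with lowered wild-type GFP, culture density cut under 30%, mutant RFP and density less affected; inactive = any of these conditions unmet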
E-sel inducer: E-selectin induction on HUVECs; P16581; HUVEC E-selectin immunofluorescence imaging; normalized: neutral wells 0, TNF-alpha wells 100; 0.37% of 260,000 active; AID 686992; activation, % at 7.58 µM;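 active = mean E-selectin-positive cell signal at least 10% of the positive control, reached in at least 60% of replicates, without over 20% cell loss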
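Read-out: % PE-positive cells | Test system: HUVEC | Doses: One compound dose added by pin transfer | Buffer or medium: EGM-2 over gelatin coat | Signal: Immunofluorescence imaging | Benchmarks: TNF-alpha, DMSO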
FGF22 binding-1: FGF22 (human) thermal shift binding; recombinant FGF22 thermal shift, SYPRO orange fluorescence; percent of sucrose octasulfate shift, DMSO zero; activity (Tm shift, normalised), % at 9.99 µM; 1.5% of 340,000 active;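 active = mean Tm shift, scaled 0 neutral to 100 positive control, at about 1.3% or above, every replicate too, limit read from the data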
Target sequence (Q9HCT0 whole entry, looked up): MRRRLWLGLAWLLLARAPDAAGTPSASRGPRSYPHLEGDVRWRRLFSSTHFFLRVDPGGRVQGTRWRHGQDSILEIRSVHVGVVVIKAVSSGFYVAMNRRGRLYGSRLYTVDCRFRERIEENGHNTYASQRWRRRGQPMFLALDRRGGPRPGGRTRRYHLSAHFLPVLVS
C2C12 statin: protects C2C12 myotubes from simvastatin toxicity; ATP luminescence, 48 h; scaled: DMSO 0, geranylgeraniol control 100; AID 602340; rescue of ATP level, % at 7.49 µM; 0.78% of 330,000 active;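 active = mean ATP rescue above about 67%, or every replicate alone reaching that limit, limit read from the data, passing the limit was not always enough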;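 note: myotubes were challenged with 10 µM simvastatin during compound exposure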
SIRT5 block: inhibitors of human sirtuin-5 desuccinylase; Purified SirT5, succinyl-peptide AMC, trypsin-coupled fluorescence; inhibition, % at 15 µM; AID 652115; Q9NXA8; 1.1% of 330,000 active; in the data active = inhibition above about 15%
Target sequence (Q9NXA8 whole entry, looked up): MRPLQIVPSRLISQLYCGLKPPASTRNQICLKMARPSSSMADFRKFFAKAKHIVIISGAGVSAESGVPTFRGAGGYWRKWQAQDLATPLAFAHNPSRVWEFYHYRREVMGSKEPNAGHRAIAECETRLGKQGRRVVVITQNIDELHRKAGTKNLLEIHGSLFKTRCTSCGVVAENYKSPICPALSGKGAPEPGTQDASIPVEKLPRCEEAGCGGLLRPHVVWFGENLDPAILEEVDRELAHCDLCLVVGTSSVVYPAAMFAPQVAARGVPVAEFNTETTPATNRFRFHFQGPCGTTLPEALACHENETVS
FGF22 binding-2: FGF22 (human) binding in thermal shift | shares compounds with FGF22 binding-1 | recombinant FGF22 thermal shift, SYPRO orange fluorescence | thermal shift activity, °C (ΔTm) at 38 µM | 2% of 1,000 active | AID 720646;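 active = fitted rise in melting shift crosses a set limit at or below the top valid dose tested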
SYPRO no-protein: compound-only SYPRO artifact for FGF22 binders. AC50, µM (doses to about 38 µM). 2% of 1,000 active. compound-only SYPRO orange thermal shift counter-screen, no protein. shares compounds with FGF22 binding-1;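 active = rising signal whose fitted curve reaches the 0.54 level within the top valid dose, showing a melting point, actives reach about 13 µM in these data; inactive = the rest, including activity in the opposite direction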; note: value is where the raw curve crosses a fixed level and not half-maximal
An asterisk follows results filed as active; i = inactive; u = inconclusive; x = no result given; [ ] = another dose, or the depositor's remark. Hits are enriched below; roughly 4% of the tested compounds scored in any of these assays.

SMILES	FN deposition inh	rRNA inh HTS	E-sel inducer	FGF22 binding-1	C2C12 statin	SIRT5 block	FGF22 binding-2	SYPRO no-protein
O=C(Nc1cccnc1)c1ccc(NS(=O)(=O)c2cccc([N+](=O)[O-])c2)cc1	8.0	3.6	-0.1	1.8*	-4.9	2.5	-0.141	i
CCOC(=O)CC1(CCc2ccccc2)Oc2ccccc2N1S(=O)(=O)c1ccc(C)cc1 (stereo not given)	-3.0	2.8	0.0	-0.3	x	2.0	x	x
O=C(NC(=S)Nc1ccc(S(=O)(=O)Nc2nccs2)cc1)c1ccccc1	0.4	x	0.2	x	1.4	x	x	x
O=C(Nc1nc(-c2ccccn2)cs1)c1cccc(S(=O)(=O)N2CCOCC2)c1	x	-28.5	-0.2	1.5*	-102.5	-1.4	-0.095	i
C[C@H]1CN([C@@H](C)CO)C(=O)c2cc(NC(=O)CCC(F)(F)F)ccc2O[C@H]1CN(C)CC1CC1	x	3.2	0.7	1.8*	2.8	-2.7	0.097[10 µM]	i
O=C(O)/C=C/c1cccc(NC(=O)Nc2ccc([N+](=O)[O-])cc2)c1	-1.6	-4.0	0.2	1.6*	0.0	-11.7	0.077	i
C[C@H]1CN([C@@H](C)CO)C(=O)CCCn2cc(nn2)CO[C@@H]1CN(C)Cc1cccc(C(=O)O)c1	-5.1	-2.2	-0.1	1.3*	-21.8	-1.5	-0.018	i
Clc1ccccc1CSc1nnc(-c2ccncc2)o1	5.0	x	x	x	x	x	x	x
CCOc1ccc(NC(=O)CC2C(=O)N(c3ccc(OC)cc3)C(=S)N2Cc2ccccn2)cc1 (stereo not given)	2.5	-7.5	0.3	2.0*	2.8	-5.5	-0.188	i
COc1ccc(Nc2nnc(-c3ccncc3)s2)cc1Cl	2.4	9.3	-0.1	1.5*	0.7	-1.8	0.061	i
C[C@@H]1CN([C@@H](C)CO)C(=O)c2cc(-c3ccccc3)cnc2O[C@H]1CN(C)C(=O)c1ccccn1	x	5.6	0.0	-0.3	-9.1	1.3	x	x
Cc1nc2ccc(Br)cc2c(-c2ccccc2)c1C(=O)O	-0.4	7.0	-0.1	29.3*	x	-0.9	0.106	i
Cc1noc(C)c1S(=O)(=O)Nc1ccc2c(c1)CC(=O)N([C@@H](C)CO)C[C@@H](C)[C@@H](CN(C)Cc1ccc(Cl)c(Cl)c1)O2	-0.4	-4.9	0.2	1.5*	u	4.6	0.113[42 µM]	i
CCC(=O)N[C@H]1C=C[C@H](CC(=O)NCC2CCCCC2)O[C@@H]1CO	x	3.3	-0.4	-0.5	-4.2	-2.5	x	x
CCOC(=O)c1c(C)oc2cc(Br)c(O)c(Br)c12	-13.5	-33.1	0.2	1.4*	-5.0	x	0.025	i
O=C(Cc1n[nH]c(=O)[nH]c1=O)N/N=C/c1c(O)ccc2ccccc12	5.5	13.8	0.2	1.4*	x	2.3	x	10µM*
C[C@@H]1CN([C@H](C)CO)C(=O)c2cc(NC(=O)Cn3cnnn3)ccc2O[C@@H]1CN(C)Cc1ccncc1	x	4.5	-4.7	-0.2	2.0	3.9	x	x
COCC(=O)N1[C@@H](CO)[C@@H]2c3ccccc3N(C(=O)Nc3ccccc3Cl)C[C@@H]21	9.3	0.6	0.1	-0.6	41.9	12.4	x	x
C[C@@H]1CN([C@H](C)CO)S(=O)(=O)c2ccc(-c3cccc(F)c3)cc2O[C@H]1CN(C)S(C)(=O)=O	x	-8.3	0.3	-0.1	-51.1	1.8	x	x
O=C(CC1CC1)N1CC2(C1)[C@H](c1ccccc1)[C@H](CO)N2C(=O)c1cnccn1	x	1.4	0.2	1.4*	x	-2.3	0.166[42 µM]	i
OC[C@@H]1[C@@H](c2ccc(-c3cccnc3)cc2)[C@H]2CN(Cc3ccccn3)CCCCN12	-9.8	11.9	-0.1	1.3*	1.7	x	0.051	i
Cc1onc(-c2ccccc2)c1C(=O)Nc1ncc([N+](=O)[O-])s1	-12.3	-32.3	-0.3	1.9*	-445.8	2.9	x	i
CCCC(=O)Nc1ccc2c(c1)C(=O)N(C)C[C@@H](OC)[C@@H](C)CN(Cc1ccncc1)[C@H](C)CO2	13.5	-0.1	0.2	x	9.0	x	x	x
